We go through 39 compounds from PubChem BioAssay.

Active and inactive are the calls of the source.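 The calls were made as follows, unless noted: active = potentiation averaged over duplicate wells exceeding buffer-only control mean by more than 3 SD; inactive = the rest.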

Chain of Potassium voltage-gated channel subfamily KQT member 1 (Homo sapiens) (P51787 whole entry, looked up): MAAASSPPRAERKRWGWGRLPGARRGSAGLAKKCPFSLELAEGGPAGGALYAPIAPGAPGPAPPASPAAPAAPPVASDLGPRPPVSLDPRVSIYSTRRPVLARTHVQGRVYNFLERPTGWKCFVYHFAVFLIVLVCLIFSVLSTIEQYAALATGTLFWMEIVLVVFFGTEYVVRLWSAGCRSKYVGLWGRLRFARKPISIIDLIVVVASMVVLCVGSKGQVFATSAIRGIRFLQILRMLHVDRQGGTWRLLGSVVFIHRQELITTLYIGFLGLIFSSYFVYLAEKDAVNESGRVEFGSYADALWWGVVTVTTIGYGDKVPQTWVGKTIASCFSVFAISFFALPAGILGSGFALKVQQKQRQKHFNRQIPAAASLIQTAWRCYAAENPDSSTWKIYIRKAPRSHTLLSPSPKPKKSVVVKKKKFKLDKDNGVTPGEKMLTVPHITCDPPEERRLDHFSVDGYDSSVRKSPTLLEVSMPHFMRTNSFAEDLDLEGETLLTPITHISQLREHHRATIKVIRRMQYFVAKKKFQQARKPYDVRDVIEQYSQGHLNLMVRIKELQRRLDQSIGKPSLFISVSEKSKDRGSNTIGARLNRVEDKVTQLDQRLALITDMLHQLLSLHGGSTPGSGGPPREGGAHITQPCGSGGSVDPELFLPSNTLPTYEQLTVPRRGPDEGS

Test system in one test: not listed separately
The test can be described thus: nonspecific flux increase, KCNQ1-free cells – parental CHO cells, counter-screen for KCNQ1 potentiator project (AID 493006;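 active = duplicate-averaged activation above buffer control mean plus 5 SD of those controls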;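 as to activation: fluorescence ratio of max minus min over baseline after K+ and Tl+ depolarization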). To be noted: parental CHO-K1 cells, FluxOR thallium flux, at 10 µM; active compounds read high. Summed up:
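Assay system: parental CHO-K1 cells lacking KCNQ1, loaded with FluxOR thallium dye; timing: dye 90 min RT, compound 20 min RT; signal: kinetic thallium-flux fluorescence; repeats: duplicate wells per compound, percent values averaged; benchmarks: buffer and R-L3 controls; reagent: Potassium/thallium depolarization pulse; read-out: fluorescence change ratio scaled 0% buffer, 100% R-L3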
(The purpose of a counterscreen is to sort out artefacts and off-target activity.)
`C=CCNC(=S)Nc1sc2c(c1C(=O)OCC)CC(C)(CC)OC2` (stereo not drawn): the activation was 318% (active).
On to `CC(=O)Nc1ccc(S(=O)(=O)N2CCC(C(=O)O)CC2)cc1`, for which the outcome was inactive.
In the case of `CC1CCc2sc3nc(N4CCN(CCO)CC4)n4ncnc4c3c2C1` (stereo not drawn), the activation was 510% (active).
With `CCOC(=O)CN1C(=O)N(CC)C(C)=C(C(=O)OC)[C@@H]1c1ccccc1`, the outcome was inactive.
Turning to `Cc1ccc(-n2ncc3c(SCC(=O)NNC(=O)c4ccco4)ncnc32)cc1`, the outcome was inactive.
With `CN(c1ccccc1)S(=O)(=O)c1ccc(NC(=O)c2nc(S(C)(=O)=O)ncc2Cl)cc1`, the outcome was inactive.
Consider `Cc1cnc(NC(=O)c2ccc(-c3nc4ccccc4s3)o2)s1`, for which the result was inactive.
For `CON/C=N/C(=S)Nc1ncc(C(F)(F)F)cc1Cl`, the activation was 283% (active).
With `OC(CON=C1c2ccccc2-c2ccccc21)CN1CCNCC1` (stereo not drawn), the outcome was inactive.
On the same count and under the same terms, under `Cc1cc(C)c(NC(=O)c2cn3c4c(c(N5CCN(C)CC5)c(F)cc4c2=O)OCC3C)c(C)c1` (stereo not drawn) stands “inactive”.
On to `CCCc1cc(-c2n[nH]c(=S)n2C(C)c2ccccc2)cs1` (stereo not drawn), for which the activation was 139% (active).
With `CCOc1cc(CNc2ncnc3nc[nH]c23)ccc1OC`, the result was inactive.
Same read-out and setting: under `CCOC(=O)CSc1nc2ccccc2c(=O)n1-c1ccc(C)cn1` stands “inactive”.
Take `S=c1[nH]nc(-c2ccco2)n1/N=C/c1ccc(Cl)c(Cl)c1`: the activation is 512% (active).
On the same count and under the same terms, under `Cc1sc2ncnc(SCC(=O)NC(=O)c3cccn3C)c2c1C` stands 170% (active); under `Cc1cccc(NC(=S)NNC(=O)c2cc3c(s2)CCC(C)C3)c1C` (stereo not drawn), 192% (active).
Consider `CCc1ccc(CNC(=O)CCn2nc(C)c3c(C)n(-c4ccccc4)nc3c2=O)cc1`, for which the result was inactive.
Turning to `CCN=C1SC(CC(=O)Nc2ccccc2OCC)C(=O)N1CC` (stereo not drawn), the result was inactive.
For `Cc1cc(OCC(=O)NNC(=O)c2cnccn2)cc(C)c1Cl`, the activation is 200% (active).
Still for that read-out and setting: under `c1ccc(CCCNc2ncnc3nc[nH]c23)cc1` stands 316% (active); under `CCOc1ccc2nc(/N=C/c3c(C)[nH]n(-c4ccc(C)cc4)c3=O)sc2c1`, 356% (active); under `COc1ccc(OCC(=O)NNC(=O)c2cccs2)cc1`, 146% (active).
In the case of `Cn1nnnc1SCC(=O)NCc1ccc2c(c1)OCO2`, the outcome was inactive.
Still for that read-out and setting: under `O=c1cc(-c2c(F)c(F)c(F)c(F)c2F)oc2ccccc12` stands “inactive”.
For the compound `CCOc1ccc(-n2cc(C(=O)Nc3cccc(C)n3)c3cc(OC)c(OC)cc3c2=O)cc1`, the outcome was inactive.
Turning to `O=c1c2ccc(Cl)cc2nc(-c2ccc([N+](=O)[O-])cc2)n1O`, the activation is 345% (active).
As to `OCCCCNCc1ccc(OCc2ccc(Cl)cc2)cc1`, the activation is 220% (active).
For the compound `COc1ccc(C)c2sc(NC(=O)C3=COCCO3)nc12`, the result was inactive.
On to `N#CC(c1ccc(Cl)cc1)c1ccc2c(C(F)(F)F)cc(C(F)(F)F)nc2n1` (stereo not drawn), for which the activation was 296% (active).
On to `Cc1ccccc1N(CC(=O)N/N=C/c1cc(C)n(-c2ccccc2C)c1C)S(C)(=O)=O`, for which the result was inactive.
Turning to `N=C1S/C(=C\c2ccc(-c3cccc(Cl)c3)o2)C(=O)N1c1nccs1`, the result was inactive.
Turning to `Cc1ccc(NC(=S)N2CCC(N(C)CC3CCCO3)CC2)cc1` (stereo not drawn), the outcome was inactive.
For `CC(C)n1c(=S)[nH]c2scc(-c3cccs3)c2c1=O`, the activation was 491% (active).
In the case of `CCc1ccc(/C=N/NC(=O)Cc2cccn2C)cc1`, the result was inactive.
Take `Cc1csc(NC(=S)NC(=O)c2ccccc2)n1`: the outcome was inactive.
On the same count and under the same terms, under `COc1cccc(C(=O)NC(=S)N2c3ccccc3CC2C)c1OC` (stereo not drawn) stands “inactive”.
The same measure, in the same setting: under `COc1cccc(OC)c1C(=O)Nc1ccc(C(=O)NCc2ccccc2)cc1` stands “inactive”; under `COc1ccc(-n2c(C)cc(C(=O)CCl)c2C)cc1`, “inactive”.
Same read-out and setting: under `CCOC(=O)c1c(NC(=S)NCc2ccccc2)sc2c1CCN(C(=O)OCC)C2` stands “inactive”.

A further test concerns the target Potassium voltage-gated channel subfamily KQT member 1 (Homo sapiens) (UniProt P51787). Nature of the test: enhancement of KCNQ1 channel thallium flux – FluxOR thallium flux, CHO cells, duplicates, confirmation (AID 493007).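 As to outcome: cells depolarized by a potassium plus thallium sulfate stimulus after compound.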 To be noted: KCNQ1 cell line, FluxOR thallium flux fluorescence, at 10 µM; active compounds read high, % of reference activator effect, buffer zero. The method, boiled down:
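material = CHO cells stably expressing the KCNQ1 potassium channel | repeats = duplicate wells per compound | measure = percent activation between buffer and R-L3 responses | signal = FluxOR thallium-flux fluorescence, kinetic read | schedule = FluxOR dye loading 90 min, compound exposure 20 min, room temperature | control set = buffer and R-L3 controls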
With `C=CCNC(=S)Nc1sc2c(c1C(=O)OCC)CC(C)(CC)OC2` (stereo not drawn), the potentiation is 49.5% (active).
Turning to `CC(=O)Nc1ccc(S(=O)(=O)N2CCC(C(=O)O)CC2)cc1`, the outcome was inactive.
Regarding `CC1CCc2sc3nc(N4CCN(CCO)CC4)n4ncnc4c3c2C1` (stereo not drawn), the potentiation was 200% (active).
With `CCOC(=O)CN1C(=O)N(CC)C(C)=C(C(=O)OC)[C@@H]1c1ccccc1`, the outcome was inactive.
On the same count and under the same terms, under `Cc1ccc(-n2ncc3c(SCC(=O)NNC(=O)c4ccco4)ncnc32)cc1` stands “inactive”; under `CN(c1ccccc1)S(=O)(=O)c1ccc(NC(=O)c2nc(S(C)(=O)=O)ncc2Cl)cc1`, “inactive”.
The same measure, in the same setting: under `Cc1cnc(NC(=O)c2ccc(-c3nc4ccccc4s3)o2)s1` stands “inactive”.
With `CON/C=N/C(=S)Nc1ncc(C(F)(F)F)cc1Cl`, the potentiation was 87.5% (active).
For `OC(CON=C1c2ccccc2-c2ccccc21)CN1CCNCC1` (stereo not drawn), the result was inactive.
`Cc1cc(C)c(NC(=O)c2cn3c4c(c(N5CCN(C)CC5)c(F)cc4c2=O)OCC3C)c(C)c1` (stereo not drawn): the outcome was inactive.
`CCCc1cc(-c2n[nH]c(=S)n2C(C)c2ccccc2)cs1` (stereo not drawn): the potentiation is 37% (active).
Take `CCOc1cc(CNc2ncnc3nc[nH]c23)ccc1OC`: the outcome was inactive.
On the same count and under the same terms, under `CCOC(=O)CSc1nc2ccccc2c(=O)n1-c1ccc(C)cn1` stands “inactive”.
Turning to `S=c1[nH]nc(-c2ccco2)n1/N=C/c1ccc(Cl)c(Cl)c1`, the potentiation was 290% (active).
Still for that read-out and setting: under `Cc1sc2ncnc(SCC(=O)NC(=O)c3cccn3C)c2c1C` stands 28.5% (active); under `Cc1cccc(NC(=S)NNC(=O)c2cc3c(s2)CCC(C)C3)c1C` (stereo not drawn), 55.5% (active).
Take `CCc1ccc(CNC(=O)CCn2nc(C)c3c(C)n(-c4ccccc4)nc3c2=O)cc1`: the result was inactive.
On the same count and under the same terms, under `CCN=C1SC(CC(=O)Nc2ccccc2OCC)C(=O)N1CC` (stereo not drawn) stands “inactive”.
Consider `Cc1cc(OCC(=O)NNC(=O)c2cnccn2)cc(C)c1Cl`, for which the potentiation is 22% (active).
Take `c1ccc(CCCNc2ncnc3nc[nH]c23)cc1`: the potentiation was 78.5% (active).
Turning to `CCOc1ccc2nc(/N=C/c3c(C)[nH]n(-c4ccc(C)cc4)c3=O)sc2c1`, the potentiation is 120% (active).
On to `COc1ccc(OCC(=O)NNC(=O)c2cccs2)cc1`, for which the potentiation was 47.5% (active).
As for `Cn1nnnc1SCC(=O)NCc1ccc2c(c1)OCO2`, the result was inactive.
Same read-out and setting: under `O=c1cc(-c2c(F)c(F)c(F)c(F)c2F)oc2ccccc12` stands “inactive”; under `CCOc1ccc(-n2cc(C(=O)Nc3cccc(C)n3)c3cc(OC)c(OC)cc3c2=O)cc1`, “inactive”.
As for `O=c1c2ccc(Cl)cc2nc(-c2ccc([N+](=O)[O-])cc2)n1O`, the potentiation is 90.5% (active).
Regarding `OCCCCNCc1ccc(OCc2ccc(Cl)cc2)cc1`, the potentiation is 292% (active).
For `COc1ccc(C)c2sc(NC(=O)C3=COCCO3)nc12`, the result was inactive.
For the compound `N#CC(c1ccc(Cl)cc1)c1ccc2c(C(F)(F)F)cc(C(F)(F)F)nc2n1` (stereo not drawn), the potentiation was 145% (active).
`Cc1ccccc1N(CC(=O)N/N=C/c1cc(C)n(-c2ccccc2C)c1C)S(C)(=O)=O`: the result was inactive.
Turning to `N=C1S/C(=C\c2ccc(-c3cccc(Cl)c3)o2)C(=O)N1c1nccs1`, the potentiation is 19% (active).
On the same count and under the same terms, under `Cc1ccc(NC(=S)N2CCC(N(C)CC3CCCO3)CC2)cc1` (stereo not drawn) stands 19.5% (active); under `CC(C)n1c(=S)[nH]c2scc(-c3cccs3)c2c1=O`, 200% (active).
Consider `CCc1ccc(/C=N/NC(=O)Cc2cccn2C)cc1`, for which the result was inactive.
Turning to `Cc1csc(NC(=S)NC(=O)c2ccccc2)n1`, the potentiation is 32% (active).
Regarding `COc1cccc(C(=O)NC(=S)N2c3ccccc3CC2C)c1OC` (stereo not drawn), the result was inactive.
The same measure, in the same setting: under `COc1cccc(OC)c1C(=O)Nc1ccc(C(=O)NCc2ccccc2)cc1` stands “inactive”; under `COc1ccc(-n2c(C)cc(C(=O)CCl)c2C)cc1`, “inactive”.
Turning to `CCOC(=O)c1c(NC(=S)NCc2ccccc2)sc2c1CCN(C(=O)OCC)C2`, the outcome was inactive.
